Laboratory results from ChEMBL document CHEMBL4350963, “Discovery and Lead-Optimization of 4,5-Dihydropyrazoles as Mono-Kinase Selective, Orally Bioavailable and Efficacious Inhibitors of Receptor Interacting Protein 1 (RIP1) Kinase” (J Med Chem, 2019).
In brackets after ≈: the same amount, converted by molar mass.

Key:
[1] = Chromatographic hydrophobicity index, log D of the compound at pH 7.4 by reverse-phase HPLC analysis; type: physicochemical; details: buffer
In short: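 Log D at pH 7.4 was calculated from the retention time on a fast-gradient reverse-phase HPLC run.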

[2] = Drug metabolism in rat urine assessed as hydroxylation; type: ADME
[3] = Lipophilicity, log P of the compound; type: physicochemical; details: octanol/water
[4] = Drug metabolism in rat blood assessed as hydroxylation; type: ADME, tissue-based
[5] = Drug metabolism in rat bile assessed as hydroxylation; type: ADME, tissue-based
[6] = Drug exposure in rat at 2 mg/kg, po; type: ADME, organism-based; details: in vivo, BLD = below limit of detection
In short: (§1)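 Rat pharmacokinetics: the iv arm was dosed at 1 mg/kg in 5% DMSO/20% Cavitron aqueous solution. The oral arm was dosed at 2 mg/kg in 5% DMSO/6% Cavitron aqueous solution. Bioavailability was calculated non-crossover, from average exposures in separate oral and iv studies.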

[7] = AUC (0 to infinity) in rat at 2 mg/kg, po; type: ADME, organism-based; set-up: dose 2 mg/kg, route oral, time infinity; details: in vivo; in short: as §1
[8] = Tmax in rat at 2 mg/kg, po; type: ADME, organism-based; details: in vivo
[9] = Volume of distribution at steady state in rat at 1 mg/kg, iv; type: ADME, organism-based; details: in vivo, read-out: Vdss
[10] = Solubility of the compound in fasted state simulated intestinal fluid measured after 4 hrs using crystalline sample; type: physicochemical
[11] = AUC (0 to infinity) in rat at 1 mg/kg, iv; type: ADME, organism-based; set-up: dose 1 mg/kg, time infinity, route intravenous; details: in vivo; in short: as §1
[12] = Cmax in rat at 2 mg/kg, po; type: ADME, organism-based; set-up: dose 2 mg/kg, route oral; details: in vivo; in short: as §1
[13] = Cmax in monkey at 2 mg/kg, po; type: ADME, organism-based, Macaca mulatta; set-up: dose 2 mg/kg, route oral; details: rhesus monkey, in vivo
[14] = Volume of distribution at steady state in mouse at 2 mg/kg, iv; type: ADME, organism-based; details: in vivo, read-out: Vdss
[15] = Oral bioavailability in monkey at 2 mg/kg; type: ADME, organism-based, Macaca mulatta; details: rhesus monkey, in vivo
[16] = Tmax in minipig at 2 mg/kg, po; type: ADME, organism-based, Sus scrofa; details: pig, in vivo
[17] = Oral bioavailability in minipig at 2 mg/kg; type: ADME, organism-based, Sus scrofa; details: pig, in vivo
[18] = Cmax in mouse at 30 mg/kg, po; type: ADME, organism-based; set-up: dose 30 mg/kg, route oral; details: in vivo
In short: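 Mouse pharmacokinetics: the iv arm received 2 mg/kg in 5% DMSO/20% Cavitron aqueous solution. The oral arm received 30 mg/kg as a suspension in 1% aqueous methylcellulose.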

[19] = Oral bioavailability in rat at 2 mg/kg; type: ADME, organism-based; details: in vivo
[20] = Cmax in minipig at 2 mg/kg, po; type: ADME, organism-based, Sus scrofa; set-up: dose 2 mg/kg, route oral; details: pig, in vivo
[21] = AUC (0 to infinity) in monkey at 1 mg/kg, iv; type: ADME, organism-based, Macaca mulatta; set-up: dose 1 mg/kg, time infinity, route intravenous; details: rhesus monkey, in vivo
[22] = AUC (0 to infinity) in minipig at 1 mg/kg, iv; type: ADME, organism-based, Sus scrofa; set-up: dose 1 mg/kg, route intravenous, time infinity; details: pig, in vivo
[23] = Tmax in monkey at 2 mg/kg, po; type: ADME, organism-based, Macaca mulatta; details: rhesus monkey, in vivo
[24] = Solubility of the compound in fasted state simulated intestinal fluid measured after 4 hrs; type: physicochemical
[25] = AUC (0 to infinity) in mouse at 2 mg/kg, iv; type: ADME, organism-based; set-up: dose 2 mg/kg, time infinity, route intravenous; details: in vivo
[26] = Volume of distribution at steady state in monkey at 1 mg/kg, iv; type: ADME, organism-based, Macaca mulatta; details: rhesus monkey, in vivo, read-out: Vdss
[27] = Volume of distribution at steady state in minipig at 1 mg/kg, iv; type: ADME, organism-based, Sus scrofa; details: pig, in vivo, read-out: Vdss
[28] = Tmax in mouse at 30 mg/kg, po; type: ADME, organism-based; details: in vivo
[29] = Time at which mouse plasma concentration stays above in vitro IC90 for RIP1 in mouse L929 cells assessed as reduction in TNFalpha/QVD-Oph-induced necroptosis in mouse at 100 mg/kg/day added to chow pellets; type: ADME, organism-based; details: in vivo
[30] = Time at which mouse plasma concentration stays above in vitro IC50 for RIP1 in mouse L929 cells assessed as reduction in TNFalpha/QVD-Oph-induced necroptosis in mouse at 10 mg/kg/day added to chow pellets; type: ADME, organism-based; details: in vivo
[31] = Unbound brain to blood concentration ratio in C57BL/6 mouse at 9.6 to 96 mg/kg/day added to chow pellets; type: ADME, organism-based; details: po, read-out: K(p,uu,brain)

chromatographic logD [1]	Compound	also measured
5.4	O=C(C1CCCC1)N1N=CCC1c1ccccc1 (stereo unspecified)	–
6.6	CC(C)(C)C(=O)N1N=CCC1c1ccc(Cl)cc1 (stereo unspecified)	–
3	O=C(C1CCOC1)N1N=CCC1c1ccccc1 (stereo unspecified)	–
3.2	CCC(=O)N1CCC(C(=O)N2N=CCC2c2ccccc2)CC1 (stereo unspecified)	–
5.8	CC(C)(C)C(=O)N1N=CC[C@H]1c1ccccc1	Drug metabolism [2]: Metabolite_Detected; logP [3]: 5.9; Drug metabolism [4]: Metabolite_Detected; Drug metabolism [5]: Metabolite_Detected; Drug uptake [6]: Bld
2.5	CC(=O)N1CCC(C(=O)N2N=CC[C@H]2c2ccccc2)CC1	AUC(0-inf) [7]: 1600 ng·h/mL; Tmax [8]: 30 min; Vd [9]: 1.7 L/kg; solubility thermodynamic at 4 h [10]: 7400 µg/mL (≈ 24.7 mM); AUC(0-inf) [11]: 420 ng·h/mL; Cmax [12]: 795 ng/mL
4.9	CN1CCN(C(=O)C(C)(C)C)C(c2ccccc2)C1 (stereo unspecified)	–
5	CC(C)(C)C(=O)N1CCC1c1ccccc1 (stereo unspecified)	–
4.4	CC(C)C(=O)N1N=CCC1c1ccccc1 (stereo unspecified)	–
2.5	CC(=O)N1CCC(C(=O)N2N=CCC2c2ccccc2)CC1 (racemic)	–
4.1	CC(C)(C)C(=O)N1N=CCC1c1ccc(S(C)(=O)=O)cc1 (stereo unspecified)	–
6.5	C[C@@H]1C=NN(C(=O)C(C)(C)C)[C@@H]1c1ccccc1	–
1.4	CC(C)(CN)C(=O)N1N=CCC1c1ccccc1 (stereo unspecified)	–
3.1	O=C(C1CCOCC1)N1N=CCC1c1ccccc1 (stereo unspecified)	AUC(0-inf) [7]: 44 ng·h/mL; Tmax [8]: 5 min; Cmax [12]: 95 ng/mL
8	CC(C)(C)C(=O)N1N=CCC1c1ccc(C(C)(C)C)cc1 (stereo unspecified)	–
1.1	CN1CCC(C(=O)N2N=CCC2c2ccccc2)CC1 (stereo unspecified)	–

chromatographic logD [1]	Compound	also measured
6.4	Cc1ccc(C2CC=NN2C(=O)C(C)(C)C)cc1 (stereo unspecified)	–
3.2	CC(C)(C)C(=O)N1N=CCC1c1cccnc1 (stereo unspecified)	AUC(0-inf) [7]: 260 ng·h/mL; Tmax [8]: 5 min; Cmax [12]: 360 ng/mL
6.7	CC(C)(C)C(=O)N1CCCCC1c1ccccc1 (stereo unspecified)	–
6.4	CC1=NN(C(=O)C(C)(C)C)[C@H](c2ccccc2)C1	–
5.8	CC(C)(C)C(=O)N1N=CCC1c1ccccc1 (racemic)	–
4.7	CC(C)(C)C(=O)N1CCOCC1c1ccccc1 (stereo unspecified)	–
6.6	CC(C)(C)C(=O)N1N=CCC1c1cccc(Cl)c1 (stereo unspecified)	–
3.2	CC(C)(C)C(=O)N1N=CCC1c1ccncc1 (stereo unspecified)	–
2.5	CC(C)(C)C(=O)N1CCNCC1c1ccccc1 (stereo unspecified)	–
8.3	CC(C)(C)C(=O)n1nccc1-c1ccccc1	–
5.9	CC(C)(C)C(=O)N1N=CCC1c1cccc(F)c1 (stereo unspecified)	–
5.6	CC(C)(C)C(=O)N1CCSC1c1ccccc1 (stereo unspecified)	–
4.7	O=C(C1CCC1)N1N=CCC1c1ccccc1 (stereo unspecified)	–
3.5	CC(C)(C)C(=O)N1N=CCC1c1ccccn1 (stereo unspecified)	–
3.4	CC(C)(CO)C(=O)N1N=CCC1c1ccccc1 (stereo unspecified)	–
5.9	O=C(C1CCCCC1)N1N=CCC1c1ccccc1 (stereo unspecified)	–

Further lines, the compound ahead of its results:

Compound	chromatographic logD [1]	also measured
O=C(c1cc[nH]n1)N1CCC(C(=O)N2N=CCC2c2ccccc2)CC1 (stereo unspecified)	2.4	–
O=C(C1CCN(c2ccccc2)CC1)N1N=CCC1c1ccccc1 (stereo unspecified)	6.3	–
O=C(c1ccccc1)N1CCC(C(=O)N2N=CCC2c2ccccc2)CC1 (stereo unspecified)	4.4	–
N#Cc1nccc(N2CCC(C(=O)N3N=CC[C@H]3c3cc(F)cc(F)c3)CC2)n1	5.1	–
Cc1nnc(N2CCC(C(=O)N3N=CC[C@H]3c3cc(F)cc(F)c3)CC2)o1	3.6	Cmax [13]: 480 ng/mL; Vd [14]: 1.8 L/kg; bioavailability [15]: 40%; Tmax [16]: 80 min; bioavailability [17]: 65%; Cmax [18]: 5410 ng/mL; bioavailability [19]: 130%; Cmax [20]: 576 ng/mL; AUC(0-inf) [21]: 3100 ng·h/mL; Tmax [8]: 25 min; AUC(0-inf) [22]: 1300 ng·h/mL; Vd [9]: 1.3 L/kg; Tmax [23]: 120 min; solubility at 4 h [24]: 250 µg/mL (≈ 0.666 mM); AUC(0-inf) [25]: 1100 ng·h/mL; Vd [26]: 1.1 L/kg; Vd [27]: 1.3 L/kg; Tmax [28]: 30 min; AUC(0-inf) [11]: 1300 ng·h/mL; Cmax [12]: 1100 ng/mL
O=C(c1ccncc1)N1N=CCC1c1ccccc1 (stereo unspecified)	2.7	–
O=C(c1cccnc1)N1N=CCC1c1ccccc1 (stereo unspecified)	2.7	–
O=C(C1CCN(C(=O)C(F)(F)F)CC1)N1N=CCC1c1ccccc1 (stereo unspecified)	4.9	–
Cc1nnc(N2CCC(C(=O)N3N=CC[C@H]3c3ccccc3)CC2)o1	3.2	Vd [9]: 1.6 L/kg; AUC(0-inf) [11]: 800 ng·h/mL
O=C(c1cccnc1)N1CCC(C(=O)N2N=CCC2c2ccccc2)CC1 (stereo unspecified)	2.6	–
CC(C)(C)C(=O)N1N=CCC1C1CCCCC1 (stereo unspecified)	7.3	–
O=C(c1ccccn1)N1N=CCC1c1ccccc1 (stereo unspecified)	2.4	–
N#Cc1cc(N2CCC(C(=O)N3N=CC[C@H]3c3cc(F)cc(F)c3)CC2)ncn1	5	Time [29]: > 24 h; bioavailability [19]: 88%; Tmax [8]: 30 min; Vd [9]: 4.6 L/kg; Time [30]: > 24 h; AUC(0-inf) [11]: 410 ng·h/mL; Cmax [12]: 215 ng/mL; Kp uu [31]: 2.5
Cc1ccc(C2CC=NN2C(=O)C(C)(C)C)cc1F (stereo unspecified)	6.6	–
CC(C)(C)C(=O)N1N=CCC1c1cc(F)cc(F)c1 (stereo unspecified)	6.3	–
O=C(c1cocn1)N1CCC(C(=O)N2N=CCC2c2ccccc2)CC1 (stereo unspecified)	2.9	Vd [9]: 0.98 L/kg; AUC(0-inf) [11]: 290 ng·h/mL
CC(C)(C)C(=O)N1N=CCC1C1CCCC1 (stereo unspecified)	6.7	–
O=C(C1CCN(c2cccnn2)CC1)N1N=CC[C@H]1c1ccccc1	3.4	–

Compound	chromatographic logD [1]	also measured
O=C(C1CCN(c2ccccc2)CC1)N1N=CC[C@H]1c1ccccc1	6.3	–
N#Cc1cnc(N2CCC(C(=O)N3N=CC[C@H]3c3cc(F)cc(F)c3)CC2)cn1	5.2	bioavailability [19]: 99%; Tmax [8]: 38 min; Vd [9]: 6.1 L/kg; AUC(0-inf) [11]: 400 ng·h/mL; Cmax [12]: 73 ng/mL
O=C(c1cn[nH]c1)N1CCC(C(=O)N2N=CCC2c2ccccc2)CC1 (stereo unspecified)	2.1	Vd [9]: 1.6 L/kg; AUC(0-inf) [11]: 360 ng·h/mL
O=C(c1ccccn1)N1CCC(C(=O)N2N=CCC2c2ccccc2)CC1 (stereo unspecified)	3.1	–
O=C(c1c[nH]nn1)N1CCC(C(=O)N2N=CCC2c2ccccc2)CC1 (stereo unspecified)	2	Vd [9]: 1.3 L/kg; AUC(0-inf) [11]: 450 ng·h/mL
CN1CCC(C2CC=NN2C(=O)C(C)(C)C)CC1 (stereo unspecified)	1.4	–
O=C(c1ccccc1)N1N=CCC1c1ccccc1 (stereo unspecified)	4.6	–
CC(C)(C)C(=O)N1N=CCC1C1CCOCC1 (stereo unspecified)	4.1	–
O=C(C1CCN(c2ccncn2)CC1)N1N=CC[C@H]1c1ccccc1	3.2	–
N#Cc1ccc(N2CCC(C(=O)N3N=CC[C@H]3c3cc(F)cc(F)c3)CC2)nn1	4.8	–
O=C(C1CCN(c2ccccn2)CC1)N1N=CC[C@H]1c1ccccc1	5.1	–
CC(C)(C)C(=O)N1N=CCC1c1cc[nH]n1 (stereo unspecified)	2.7	–
O=C(C1CCCCC1)N1CCC(C(=O)N2N=CCC2c2ccccc2)CC1 (stereo unspecified)	5.4	–
O=C(C1CCN(c2ncccn2)CC1)N1N=CC[C@H]1c1ccccc1	4.7	–
O=C(c1cnco1)N1CCC(C(=O)N2N=CC[C@H]2c2ccccc2)CC1	2.7	Vd [9]: 2.1 L/kg; AUC(0-inf) [11]: 400 ng·h/mL
CC(C)(C)C(=O)N1N=CCC1c1c[nH]cn1 (stereo unspecified)	1.7	–
O=C(c1cscn1)N1CCC(C(=O)N2N=CC[C@H]2c2ccccc2)CC1	3	–
CC(C)(C)C(=O)N1N=CCC1c1cocn1 (stereo unspecified)	3	AUC(0-inf) [7]: 200 ng·h/mL; Tmax [8]: 5 min; Cmax [12]: 345 ng/mL
